In ChEMBL document CHEMBL1933027, “Time-dependent botulinum neurotoxin serotype A metalloprotease inhibitors” (Bioorg Med Chem, 2011):

What was measured:
[1] = target: Botulinum neurotoxin type A (Clostridium botulinum, UniProt P0DPI0); test: Inhibition of Clostridium botulinum BoNT/A light chain-mediated SNAP-25 substrate cleavage after 40 mins by FRET assay
Procedure, shortened: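 Recombinant BoNT/A LC at 2 nM was incubated with 20 μM SNAP-25 peptide (AA 187–203, DnpK/daciaC-labelled) for 40 min at 37 °C. Cleaved-substrate fluorescence was read at 485 nm with excitation at 398 nm. IC50 is the compound concentration giving 50% inhibition, averaged over two experiments.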

[2] = target: T1, Lethal factor (Bacillus anthracis, UniProt P15917); test: Inhibition of Bacillus anthracis lethal factor using MCA-KKVYPYPME[dnp]Kamide peptide substrate after 30 mins by FRET assay
T1 sequence (P15917 whole entry): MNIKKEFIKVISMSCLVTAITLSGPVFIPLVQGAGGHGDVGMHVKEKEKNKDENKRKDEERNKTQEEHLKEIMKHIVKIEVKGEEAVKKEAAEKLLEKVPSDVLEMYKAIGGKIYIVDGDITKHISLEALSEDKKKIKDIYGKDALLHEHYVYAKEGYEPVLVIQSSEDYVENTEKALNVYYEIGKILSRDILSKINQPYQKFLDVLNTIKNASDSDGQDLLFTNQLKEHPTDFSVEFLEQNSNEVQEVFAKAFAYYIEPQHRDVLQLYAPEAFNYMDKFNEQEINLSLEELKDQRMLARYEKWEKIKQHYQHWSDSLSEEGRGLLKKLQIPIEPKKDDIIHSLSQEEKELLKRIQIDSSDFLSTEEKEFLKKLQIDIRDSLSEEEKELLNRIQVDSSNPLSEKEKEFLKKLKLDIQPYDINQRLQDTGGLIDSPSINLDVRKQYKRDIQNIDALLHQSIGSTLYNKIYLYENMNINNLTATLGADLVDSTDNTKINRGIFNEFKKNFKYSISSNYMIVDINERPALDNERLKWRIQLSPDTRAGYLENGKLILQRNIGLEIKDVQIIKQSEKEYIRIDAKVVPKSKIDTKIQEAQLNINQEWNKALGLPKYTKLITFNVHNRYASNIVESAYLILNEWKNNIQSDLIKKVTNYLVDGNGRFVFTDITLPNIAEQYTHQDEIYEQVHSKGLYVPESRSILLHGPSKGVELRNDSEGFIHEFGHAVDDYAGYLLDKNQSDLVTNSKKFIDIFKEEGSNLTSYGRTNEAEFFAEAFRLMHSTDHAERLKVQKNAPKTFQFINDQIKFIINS

[3] = target: Botulinum neurotoxin type A (Clostridium botulinum) (UniProt P0DPI0); test: Inhibition of clostridium botulinum BoNT/A-mediated SNAP-25 substrate cleavage in chicken neurons at 30 uM preincubated for 15 mins before substrate addition
Botulinum neurotoxin type A (Clostridium botulinum), sequence (P0DPI0 2-448 limits assumed): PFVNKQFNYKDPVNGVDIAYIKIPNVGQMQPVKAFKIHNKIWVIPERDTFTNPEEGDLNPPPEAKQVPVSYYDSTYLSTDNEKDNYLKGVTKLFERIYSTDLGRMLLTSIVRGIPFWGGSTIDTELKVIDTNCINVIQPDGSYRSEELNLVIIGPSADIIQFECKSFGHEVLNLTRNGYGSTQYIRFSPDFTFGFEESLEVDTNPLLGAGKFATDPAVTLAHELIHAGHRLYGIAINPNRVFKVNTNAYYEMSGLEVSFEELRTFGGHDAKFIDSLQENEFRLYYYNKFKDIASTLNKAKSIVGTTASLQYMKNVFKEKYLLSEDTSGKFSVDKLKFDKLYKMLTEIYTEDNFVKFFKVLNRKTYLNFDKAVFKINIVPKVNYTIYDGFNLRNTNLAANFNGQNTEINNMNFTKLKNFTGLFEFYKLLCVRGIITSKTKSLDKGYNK

Botulinum neurotoxin type A, sequence (P0DPI0 2-448 limits assumed): as above

Compound	IC50 [1]	IC50 [2]	inhibition [3]
N#C/C(=C\c1ccc(-c2ccco2)s1)c1nc2ccccc2[nH]1	59 µM	> 100 µM	–
COc1cc(/C=C(\C#N)c2nc3ccccc3[nH]2)cc(Cl)c1O	59 µM	> 100 µM	–
N#C/C(=C\c1cc(-c2ccccc2)cnc1Cl)c1nc2ccccc2[nH]1	> 100 µM	> 100 µM	–
N#C/C(=C\c1ccc(-c2cccs2)s1)c1ccc2ccccc2n1	> 100 µM	> 100 µM	–
Cc1cc(/C=C(\C#N)c2nc3ccccc3[nH]2)sc1C	> 100 µM	> 100 µM	–
COc1ccc(/C=C(\C#N)c2nc3ccccc3[nH]2)cc1OC	> 100 µM	> 100 µM	–
N#C/C(=C\c1ccc(-c2cccs2)s1)c1nc2ccccc2s1	> 100 µM	> 100 µM	–
N#C/C(=C\c1c[nH]c2c1ccc1ccccc12)c1nc2ccccc2[nH]1	> 100 µM	> 100 µM	–
N=C(N)c1ccc(Oc2ccc(-c3cc4ccc(C(=N)N)cc4[nH]3)cc2)cc1	–	–	42%
Cn1c(/C(C#N)=C/c2ccc(-c3cccs3)s2)[n+](C)c2ccccc21	> 100 µM	–	–
N#C/C(=C\c1ccc(-c2cccs2)o1)c1nc2ccccc2[nH]1	> 100 µM	> 100 µM	–
Cc1c(/C=C(\C#N)c2nc3ccccc3[nH]2)sc2ccccc12	> 100 µM	> 100 µM	–
COc1ccc(/C=C(\C#N)c2nc3ccccc3[nH]2)cc1Br	> 100 µM	> 100 µM	–
